Experimental data reported in ChEMBL document CHEMBL1139833, “Synthesis and metabotropic glutamate receptor activity of S-oxidized variants of (-)-4-amino-2-thiabicyclo-[3.1.0]hexane-4,6-dicarboxylate: identification of potent, selective, and orally bioavailable agonists for mGlu2/3 receptors” (J Med Chem, 2007).
Active and inactive are the calls of the source. No cut-off for these calls is given here.

How the values were obtained:
[1] = target: Metabotropic glutamate receptor 1 (Homo sapiens) (UniProt Q13255); experiment: Agonist activity at human mGluR1a assessed as effect on cAMP production in RGT cells upto 100 uM; assay type: functional, cell-based
Procedure, shortened: (§1)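 Compounds were tested at concentrations up to 100 µM for agonist or antagonist effects. Assays used RGT cells, which are AV12-664 cells coexpressing GLAST and recombinant human mGlu1a, mGlu5a, mGlu4a or mGlu7a.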

[2] = target: Metabotropic glutamate receptor 5 (Homo sapiens) (UniProt P41594); experiment: Agonist activity at human mGluR5a assessed as effect on cAMP production in RGT cells upto 100 uM; assay type: functional, cell-based; procedure, shortened: as §1
[3] = target: Metabotropic glutamate receptor 4 (Homo sapiens) (UniProt Q14833); experiment: Agonist activity at human mGluR4a assessed as effect on cAMP production in RGT cells upto 100 uM; assay type: functional, cell-based; procedure, shortened: as §1
[4] = target: Metabotropic glutamate receptor 7 (Homo sapiens) (UniProt Q14831); experiment: Agonist activity at human mGluR7a assessed as effect on cAMP production in RGT cells upto 100 uM; assay type: functional, cell-based; procedure, shortened: as §1
[5] = target: Metabotropic glutamate receptor 1 (Homo sapiens) (UniProt Q13255); experiment: Antagonist activity against human mGluR1a assessed as effect on cAMP production in RGT cells upto 100 uM; assay type: functional, cell-based; procedure, shortened: as §1
[6] = target: Metabotropic glutamate receptor 5 (Homo sapiens) (UniProt P41594); experiment: Antagonist activity against human mGluR5a assessed as effect on cAMP production in RGT cells upto 100 uM; assay type: functional, cell-based; procedure, shortened: as §1
[7] = target: Metabotropic glutamate receptor 4 (Homo sapiens) (UniProt Q14833); experiment: Antagonist activity against human mGluR4a assessed as effect on cAMP production in RGT cells upto 100 uM; assay type: functional, cell-based; procedure, shortened: as §1
[8] = target: Metabotropic glutamate receptor 7 (Homo sapiens) (UniProt Q14831); experiment: Antagonist activity against human mGluR7a assessed as effect on cAMP production in RGT cells upto 100 uM; assay type: functional, cell-based; procedure, shortened: as §1
Rattus norvegicus [9] = experiment: Plasma concentration in Fischer 344 rat at 10 mg/kg, po after 0.5 hrs; assay type: ADME, organism-based; set-up: dose 10 mg/kg, route oral; conditions: in vivo
Procedure, shortened: (§2)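 Plasma levels in fasted male Fischer 344 rats after a 10 mg/kg oral dose in pH 7 water (NaOH), quantified by positive-ion electrospray LC/MS/MS. Main protocol sampled at 0.08/0.25–24 h, n=3 rats per time point. A variant oral-only arm used n=6 rats with samples at 0.5, 1, 2, 3, 4 and 6 h.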

Rattus norvegicus [10] = experiment: Plasma concentration in Fischer 344 rat at 10 mg/kg, po after 1 hrs; assay type: ADME, organism-based; set-up: dose 10 mg/kg, route oral; conditions: in vivo; procedure, shortened: as §2
Rattus norvegicus [11] = experiment: Plasma concentration in Fischer 344 rat at 10 mg/kg, po after 2 hrs; assay type: ADME, organism-based; set-up: dose 10 mg/kg, route oral; conditions: in vivo; procedure, shortened: as §2
Rattus norvegicus [12] = experiment: Plasma concentration in Fischer 344 rat at 10 mg/kg, po after 3 hrs; assay type: ADME, organism-based; set-up: dose 10 mg/kg, route oral; conditions: in vivo; procedure, shortened: as §2
Rattus norvegicus [13] = experiment: Plasma concentration in Fischer 344 rat at 10 mg/kg, po after 4 hrs; assay type: ADME, organism-based; set-up: dose 10 mg/kg, route oral; conditions: in vivo; procedure, shortened: as §2
Rattus norvegicus [14] = experiment: Plasma concentration in Fischer 344 rat at 10 mg/kg, po after 6 hrs; assay type: ADME, organism-based; set-up: dose 10 mg/kg, route oral; conditions: in vivo; procedure, shortened: as §2
Rattus norvegicus [15] = experiment: (§3) AUC (0-24h) in Fischer 344 rat at 10 mg/kg, po; assay type: ADME, organism-based, Plasma; set-up: time < 24 hr, dose 10 mg/kg, route oral; conditions: rat, in vivo, 24 h
Procedure, shortened: (§4)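 Male Fischer 344 rats fasted overnight, food returned 4 h post dose, water ad libitum. Doses were in water brought to pH 7 with NaOH, given i.v. (2.5 or 10 mg/kg) or p.o. (10 mg/kg). Nine rats per dose group, three per time point, with blood taken over 0.08–24 h. Plasma measured by LC/MS/MS.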

Rattus norvegicus [16] = experiment: Cmax in Fischer 344 rat at 10 mg/kg, po; assay type: ADME, organism-based; set-up: dose 10 mg/kg, route oral; conditions: in vivo; procedure, shortened: as §4
Rattus norvegicus [17] = experiment: (§5) Tmax in Fischer 344 rat at 10 mg/kg, po; assay type: ADME, organism-based; set-up: dose 10 mg/kg, route oral; conditions: rat, in vivo; procedure, shortened: as §4
[18] = target: T1, Metabotropic glutamate receptor 3 (Homo sapiens, UniProt Q14832); experiment: Agonist activity at human mGluR3 assessed as effect on cAMP production in RGT cells; assay type: functional, cell-based
Procedure, shortened: (§6)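 cAMP second-messenger responses measured in RGT cells. These are non-neuronal AV12-664 cells coexpressing the glutamate transporter GLAST, to minimize glutamate activity, plus the recombinant human receptor (mGlu2, mGlu3 or mGlu8). Agonist EC50 determined.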

[19] = target: T1, Metabotropic glutamate receptor 3; experiment: Displacement of [3H]LY341495 from human recombinant mGluR3 in RGT cells; assay type: cell-based
Procedure, shortened: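 Radioligand binding on membranes carrying recombinant human mGlu2 or mGlu3, displacing the antagonist [3H]LY341495. Ki was calculated from IC50 by the Cheng-Prusoff equation. Values are the mean of at least three separate experiments.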

[20] = target: Metabotropic glutamate receptor 2 (Homo sapiens, UniProt Q14416); experiment: Agonist activity at human mGluR2 assessed as effect on cAMP production in RGT cells; assay type: functional, cell-based; procedure, shortened: as §6
[21] = Plasma concentration in Fischer 344 rat after 1 hr; assay type: ADME, organism-based; procedure, shortened: as §2
[22] = Plasma concentration in Fischer 344 rat after 3 hrs; assay type: ADME, organism-based; procedure, shortened: as §2
[23] = Plasma concentration in Fischer 344 rat after 8 hrs; assay type: ADME, organism-based; procedure, shortened: as §2
Rattus norvegicus [24] = experiment: Reduction of PCP-induced ambulations in Sprague-Dawley rat at 3 mg/kg, po; assay type: functional; set-up: scale not given: the % may be the effect or the level left
Procedure, shortened: (§7)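 Male Sprague-Dawley rats (225-274 g) fasted 12-18 h and habituated 30 min to the test cage. Test drug or vehicle was given orally 2 h before PCP (5 mg/kg s.c.) or 0.9% NaCl. Horizontal photobeam breaks were counted over 60 min, n=8-13 per group.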

Rattus norvegicus [25] = experiment: Reduction of PCP-induced ambulations in Sprague-Dawley rat at 10 mg/kg, po; assay type: functional; set-up: scale not given: the % may be the effect or the level left; procedure, shortened: as §7
Rattus norvegicus [26] = experiment: Inhibition of PCP-induced ambulations in Sprague-Dawley rat after oral administration; assay type: functional; procedure, shortened: as §7
[27] = target: Metabotropic glutamate receptor 8 (Homo sapiens, UniProt O00222); experiment: Agonist activity at human mGluR8 assessed as effect on cAMP production in RGT cells; assay type: functional, cell-based; procedure, shortened: as §6
[28] = as §3; assay type: ADME, organism-based, Plasma; set-up: time < 24 hr, dose 10 mg/kg, route oral; conditions: Fischer 344, rat, plasma; procedure, shortened: as §4
[29] = AUC (0-24h) in Fischer 344 rat at 2.5 mg/kg, iv; assay type: ADME, organism-based; set-up: time < 24 hr, dose 2.5 mg/kg, route intravenous; conditions: plasma; procedure, shortened: as §4
Rattus norvegicus [30] = experiment: Cmax in Fischer 344 rat at 2.5 mg/kg, iv; assay type: ADME, organism-based; set-up: dose 2.5 mg/kg, route intravenous; conditions: in vivo; procedure, shortened: as §4
[31] = as §5; assay type: ADME, organism-based; set-up: dose 10 mg/kg, route oral; conditions: Fischer 344, rat, in vivo; procedure, shortened: as §4
[32] = Tmax in Fischer 344 rat at 2.5 mg/kg, iv; assay type: ADME, organism-based; set-up: dose 2.5 mg/kg, route intravenous; conditions: in vivo; procedure, shortened: as §4
[33] = Oral bioavailability in Fischer 344 rat at 10 mg/kg, po; assay type: ADME, organism-based; conditions: in vivo; procedure, shortened: as §4
Rattus norvegicus [34] = experiment: AUC (0-24h) in Fischer 344 rat at 10 mg/kg, po; conditions: in vivo

Chain of Metabotropic glutamate receptor 4 (Homo sapiens) (Q14833 whole entry): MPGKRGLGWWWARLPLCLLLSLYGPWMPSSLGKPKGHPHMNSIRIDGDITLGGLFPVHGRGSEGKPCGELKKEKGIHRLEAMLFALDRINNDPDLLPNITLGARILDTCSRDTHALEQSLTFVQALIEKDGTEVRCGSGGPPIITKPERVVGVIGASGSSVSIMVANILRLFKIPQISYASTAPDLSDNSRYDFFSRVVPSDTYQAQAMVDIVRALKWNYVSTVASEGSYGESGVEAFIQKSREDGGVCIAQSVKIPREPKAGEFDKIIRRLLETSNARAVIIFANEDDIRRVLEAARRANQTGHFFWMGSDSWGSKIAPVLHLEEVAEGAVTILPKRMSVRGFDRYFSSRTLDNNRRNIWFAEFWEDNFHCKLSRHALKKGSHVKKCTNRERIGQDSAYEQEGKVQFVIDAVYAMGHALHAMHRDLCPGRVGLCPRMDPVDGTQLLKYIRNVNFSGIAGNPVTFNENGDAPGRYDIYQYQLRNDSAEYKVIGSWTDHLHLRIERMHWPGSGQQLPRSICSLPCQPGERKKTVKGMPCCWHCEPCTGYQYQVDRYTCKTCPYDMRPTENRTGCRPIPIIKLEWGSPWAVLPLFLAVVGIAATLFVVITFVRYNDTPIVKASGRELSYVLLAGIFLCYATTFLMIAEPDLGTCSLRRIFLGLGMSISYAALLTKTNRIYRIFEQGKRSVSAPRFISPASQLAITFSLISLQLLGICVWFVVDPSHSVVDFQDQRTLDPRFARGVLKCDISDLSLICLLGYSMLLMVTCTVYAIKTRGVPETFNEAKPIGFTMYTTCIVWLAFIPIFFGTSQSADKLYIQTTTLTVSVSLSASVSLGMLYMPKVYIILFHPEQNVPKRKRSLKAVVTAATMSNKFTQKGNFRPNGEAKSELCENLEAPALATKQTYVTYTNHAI
Chain of Metabotropic glutamate receptor 1 (Homo sapiens) (Q13255 19-1194 limits assumed): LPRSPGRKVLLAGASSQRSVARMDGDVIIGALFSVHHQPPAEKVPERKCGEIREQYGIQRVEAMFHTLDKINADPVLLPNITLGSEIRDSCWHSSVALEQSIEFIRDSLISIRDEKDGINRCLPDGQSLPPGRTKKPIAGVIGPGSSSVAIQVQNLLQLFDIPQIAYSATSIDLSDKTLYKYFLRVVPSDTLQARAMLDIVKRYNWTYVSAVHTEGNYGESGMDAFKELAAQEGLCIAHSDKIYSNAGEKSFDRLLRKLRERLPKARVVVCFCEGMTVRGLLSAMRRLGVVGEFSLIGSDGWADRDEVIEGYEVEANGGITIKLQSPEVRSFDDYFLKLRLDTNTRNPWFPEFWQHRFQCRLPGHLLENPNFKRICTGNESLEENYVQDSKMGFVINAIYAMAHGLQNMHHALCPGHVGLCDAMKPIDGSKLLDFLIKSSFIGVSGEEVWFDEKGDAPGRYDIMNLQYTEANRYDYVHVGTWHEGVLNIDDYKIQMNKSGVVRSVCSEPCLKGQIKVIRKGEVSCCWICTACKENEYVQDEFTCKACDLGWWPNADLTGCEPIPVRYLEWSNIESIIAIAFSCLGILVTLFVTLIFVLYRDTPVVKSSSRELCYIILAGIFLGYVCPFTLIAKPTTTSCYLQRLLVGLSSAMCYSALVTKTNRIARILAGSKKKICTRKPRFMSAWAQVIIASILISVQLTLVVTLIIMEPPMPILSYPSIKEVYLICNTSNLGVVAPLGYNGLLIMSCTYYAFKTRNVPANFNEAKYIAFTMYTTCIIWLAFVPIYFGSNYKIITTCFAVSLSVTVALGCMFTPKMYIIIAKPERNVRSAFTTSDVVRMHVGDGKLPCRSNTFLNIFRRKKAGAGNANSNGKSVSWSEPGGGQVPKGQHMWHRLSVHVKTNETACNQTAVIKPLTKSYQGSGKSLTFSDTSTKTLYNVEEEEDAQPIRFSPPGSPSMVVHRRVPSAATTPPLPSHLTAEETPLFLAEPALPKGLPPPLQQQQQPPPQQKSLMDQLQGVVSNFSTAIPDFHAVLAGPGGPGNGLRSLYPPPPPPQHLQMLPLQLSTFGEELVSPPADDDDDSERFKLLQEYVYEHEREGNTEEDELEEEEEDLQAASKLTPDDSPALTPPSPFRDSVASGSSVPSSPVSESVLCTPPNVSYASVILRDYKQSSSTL
Chain of Metabotropic glutamate receptor 5 (Homo sapiens) (P41594 21-1212 limits assumed): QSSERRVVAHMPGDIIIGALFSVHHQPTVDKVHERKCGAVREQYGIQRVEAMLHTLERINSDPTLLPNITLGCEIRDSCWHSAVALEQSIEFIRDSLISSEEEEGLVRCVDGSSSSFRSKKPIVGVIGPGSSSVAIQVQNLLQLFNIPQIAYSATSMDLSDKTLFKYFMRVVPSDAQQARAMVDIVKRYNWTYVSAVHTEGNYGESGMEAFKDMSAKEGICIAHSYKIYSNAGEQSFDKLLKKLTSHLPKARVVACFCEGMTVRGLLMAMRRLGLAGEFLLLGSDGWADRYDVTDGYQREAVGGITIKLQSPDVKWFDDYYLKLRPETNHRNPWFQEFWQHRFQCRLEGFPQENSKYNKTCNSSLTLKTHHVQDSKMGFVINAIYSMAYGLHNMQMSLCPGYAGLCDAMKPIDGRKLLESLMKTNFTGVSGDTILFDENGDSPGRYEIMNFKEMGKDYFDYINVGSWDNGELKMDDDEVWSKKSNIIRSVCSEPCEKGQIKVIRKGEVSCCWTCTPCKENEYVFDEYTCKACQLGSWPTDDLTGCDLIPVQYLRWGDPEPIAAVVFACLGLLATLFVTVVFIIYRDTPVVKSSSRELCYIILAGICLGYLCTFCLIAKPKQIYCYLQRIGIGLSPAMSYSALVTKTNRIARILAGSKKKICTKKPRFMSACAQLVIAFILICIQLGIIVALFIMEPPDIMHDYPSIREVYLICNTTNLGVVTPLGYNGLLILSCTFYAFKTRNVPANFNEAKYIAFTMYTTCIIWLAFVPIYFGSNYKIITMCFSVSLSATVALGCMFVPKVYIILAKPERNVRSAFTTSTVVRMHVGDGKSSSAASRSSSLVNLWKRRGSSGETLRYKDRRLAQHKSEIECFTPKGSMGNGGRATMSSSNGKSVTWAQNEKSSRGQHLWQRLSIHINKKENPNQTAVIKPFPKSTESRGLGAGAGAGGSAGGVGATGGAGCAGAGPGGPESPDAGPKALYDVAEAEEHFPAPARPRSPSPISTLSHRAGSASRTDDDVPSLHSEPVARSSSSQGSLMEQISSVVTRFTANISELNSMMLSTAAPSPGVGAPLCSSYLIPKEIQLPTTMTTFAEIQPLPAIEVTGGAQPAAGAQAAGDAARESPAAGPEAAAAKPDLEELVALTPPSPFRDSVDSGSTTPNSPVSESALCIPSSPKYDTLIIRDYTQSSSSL
Chain of Metabotropic glutamate receptor 7 (Homo sapiens) (Q14831 whole entry): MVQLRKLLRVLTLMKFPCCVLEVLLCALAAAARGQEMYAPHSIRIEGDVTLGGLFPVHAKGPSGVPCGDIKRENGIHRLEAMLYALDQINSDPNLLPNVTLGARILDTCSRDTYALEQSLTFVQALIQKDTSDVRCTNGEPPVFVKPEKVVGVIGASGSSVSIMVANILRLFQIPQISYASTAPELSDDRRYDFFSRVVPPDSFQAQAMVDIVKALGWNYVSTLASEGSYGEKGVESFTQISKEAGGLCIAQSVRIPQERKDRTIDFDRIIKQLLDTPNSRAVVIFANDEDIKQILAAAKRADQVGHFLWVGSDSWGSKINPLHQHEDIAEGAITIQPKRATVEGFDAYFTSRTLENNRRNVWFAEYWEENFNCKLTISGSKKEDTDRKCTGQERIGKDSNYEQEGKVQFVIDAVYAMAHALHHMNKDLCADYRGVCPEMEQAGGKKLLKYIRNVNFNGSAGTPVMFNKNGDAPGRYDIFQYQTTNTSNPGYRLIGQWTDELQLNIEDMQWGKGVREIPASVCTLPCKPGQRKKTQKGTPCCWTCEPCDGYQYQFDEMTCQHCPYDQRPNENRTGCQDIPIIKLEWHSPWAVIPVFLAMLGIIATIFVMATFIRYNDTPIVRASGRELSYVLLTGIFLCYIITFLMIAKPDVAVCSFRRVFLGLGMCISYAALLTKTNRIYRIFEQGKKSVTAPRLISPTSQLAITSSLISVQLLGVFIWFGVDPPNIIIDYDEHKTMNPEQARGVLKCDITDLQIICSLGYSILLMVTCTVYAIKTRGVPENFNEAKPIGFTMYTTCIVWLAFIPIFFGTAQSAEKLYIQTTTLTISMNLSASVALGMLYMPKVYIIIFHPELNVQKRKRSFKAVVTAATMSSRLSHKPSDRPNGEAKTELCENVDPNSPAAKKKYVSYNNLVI
T1 sequence (Q14832 whole entry): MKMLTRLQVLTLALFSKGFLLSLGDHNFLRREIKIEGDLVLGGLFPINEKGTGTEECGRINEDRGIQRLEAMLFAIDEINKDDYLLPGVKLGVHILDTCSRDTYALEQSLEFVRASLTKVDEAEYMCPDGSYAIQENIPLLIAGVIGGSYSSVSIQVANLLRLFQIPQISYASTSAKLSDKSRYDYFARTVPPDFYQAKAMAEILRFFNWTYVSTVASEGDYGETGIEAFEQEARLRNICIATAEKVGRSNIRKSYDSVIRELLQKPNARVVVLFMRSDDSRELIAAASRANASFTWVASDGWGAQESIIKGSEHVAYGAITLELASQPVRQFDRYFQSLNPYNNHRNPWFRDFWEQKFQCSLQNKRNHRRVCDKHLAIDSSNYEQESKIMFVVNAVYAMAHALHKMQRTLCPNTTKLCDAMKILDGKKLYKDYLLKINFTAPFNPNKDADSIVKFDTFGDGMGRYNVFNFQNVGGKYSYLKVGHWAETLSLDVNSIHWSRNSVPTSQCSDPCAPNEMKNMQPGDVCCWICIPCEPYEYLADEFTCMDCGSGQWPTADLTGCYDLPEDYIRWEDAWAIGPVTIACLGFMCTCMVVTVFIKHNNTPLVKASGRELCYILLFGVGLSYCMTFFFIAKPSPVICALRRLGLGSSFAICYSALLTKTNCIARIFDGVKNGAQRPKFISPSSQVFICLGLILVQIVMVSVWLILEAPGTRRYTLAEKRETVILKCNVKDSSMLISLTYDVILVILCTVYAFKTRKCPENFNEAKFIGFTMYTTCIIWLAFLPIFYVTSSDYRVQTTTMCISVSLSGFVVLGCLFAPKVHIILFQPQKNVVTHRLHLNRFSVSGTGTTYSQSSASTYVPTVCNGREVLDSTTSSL

Structure (SMILES)	Activity [1]	Activity [2]	Activity [3]	Activity [4]	Activity [5]	Activity [6]	Activity [7]	Activity [8]	Cmax (Rattus norvegicus [16]) [ng/mL]	also measured
N[C@@]1(C(=O)O)CS[C@H]2[C@H](C(=O)O)[C@H]21	inactive	inactive	inactive	inactive	inactive	inactive	inactive	inactive	–	–
N[C@@]1(C(=O)O)CS(=O)(=O)[C@H]2[C@H](C(=O)O)[C@H]21 [LY404039]	inactive	inactive	inactive	inactive	inactive	inactive	inactive	inactive	4000	EC50 [18]: 48 nM; Ki [19]: 92 nM; EC50 [20]: 23.4 nM; concentration at 1 h [21]: 4000 ng/mL; concentration at 3 h [22]: > 500 ng/mL; concentration at 8 h [23]: < 10 ng/mL; Activity (Rattus norvegicus [24]): 91%; Activity (Rattus norvegicus [25]): 91%; ED50 (Rattus norvegicus [26]): 2.5 mg/kg; EC50 [27]: 47800 nM; AUC(0-t) at 24 h [28]: 7200 ng·h/mL; AUC(0-t) at 24 h [29]: 2900 ng·h/mL; Cmax (Rattus norvegicus [30]): 7500 ng/mL; Tmax [31]: 1 h; Tmax [32]: 0 h; bioavailability [33]: 63%; AUC (Rattus norvegicus [34]): 7.2 µg/mL

Continued, in another order:

Activity [1]	Activity [2]	Activity [3]	Activity [4]	Activity [5]	Activity [6]	Activity [7]	Activity [8]	Cmax (Rattus norvegicus [16]) [ng/mL]	Structure (SMILES)	also measured
inactive	inactive	inactive	inactive	inactive	inactive	inactive	inactive	–	N[C@@]1(C(=O)O)CC[C@H]2[C@H](C(=O)O)[C@H]21	–
–	–	–	–	–	–	–	–	400	N[C@@]1(C(=O)O)C[S+]([O-])[C@H]2[C@H](C(=O)O)[C@H]21 (stereo in doubt; (-)-11)	Cp (Rattus norvegicus [9]): 325 ng/mL; Cp (Rattus norvegicus [10]): 367 ng/mL; Cp (Rattus norvegicus [11]): 258 ng/mL; Cp (Rattus norvegicus [12]): 229 ng/mL; Cp (Rattus norvegicus [13]): 77 ng/mL; Cp (Rattus norvegicus [14]): 71.8 ng/mL; AUC (Rattus norvegicus [15]): 1100 ng·h/mL; Tmax (Rattus norvegicus [17]): 1 h
inactive	inactive	inactive	inactive	inactive	inactive	inactive	inactive	–	N[C@@]1(C(=O)O)C[S+]([O-])[C@H]2[C@H](C(=O)O)[C@H]21 (stereo in doubt; (-)-10)	–
